Screening results as filed in PubChem.
NS3 helicase inh: HCV NS3 helicase inhibition; NS3 helicase DNA unwinding, Cy5 molecular beacon fluorescence; inhibition, % at 10.9 µM; hit rate 0.56% among 290,000; AID 1800;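 active means inhibition above the mean of all tested compounds plus 3 SD, set per campaign, cut at about 35% in these data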;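 further: 0% = DMSO wells and 100% = thioflavine S control wells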
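Assay system: hepatitis C virus NS3 helicase domain fragment enzyme. Also added: annealed dual-labelled DNA beacon duplex, ATP-started. Timing: 1 h reaction at 25 °C, ATP-initiated. Technique: Cy5 fluorescence at 0 and 60 min, beacon hairpin quenching. Evaluation: % inhibition of unwinding. Replication: one well per compound.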
rCAG RNA binder: r(CAG) repeat RNA binding | hit rate 1.3% among 370,000 | TO-PRO-1 dye displacement fluorescence | inhibition, % at 3 µM | AID 651821;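 active means inhibition above the plate cutoff, the mean of all test compounds on that plate plus 3 SD, cut at about 35% in these data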;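 further: 0% = DMSO alone and 100% = 100 µM mitoxantrone as full dye displacement; higher means more dye released from RNA so lower well fluorescence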
TAAR1 agonist: human TAAR1 agonism | Q96RJ0 | AID 624467 | hit rate 0.99% among 360,000 | CHO RD-HGA16 TAAR1, Fluo-8 calcium fluorescence; vehicle wells 0%, saturating PEA agonist 100% | activation, % at 3 µM;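 active means activation above the mean activation of all test compounds in the run plus 3 SD, cut at about 38% in these data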
Target sequence (Q96RJ0 whole entry, looked up): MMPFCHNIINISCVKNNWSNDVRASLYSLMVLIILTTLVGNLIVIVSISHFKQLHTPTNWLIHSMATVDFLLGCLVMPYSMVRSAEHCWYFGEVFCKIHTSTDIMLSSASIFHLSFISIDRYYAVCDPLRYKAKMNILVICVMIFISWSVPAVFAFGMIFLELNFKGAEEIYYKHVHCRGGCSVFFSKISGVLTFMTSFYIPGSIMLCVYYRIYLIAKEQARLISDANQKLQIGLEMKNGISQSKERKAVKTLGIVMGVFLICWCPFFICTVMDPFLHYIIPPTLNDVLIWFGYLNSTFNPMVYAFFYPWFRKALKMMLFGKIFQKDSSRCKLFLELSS
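Assay system: CHO-derived RD-HGA16 cells with stable Gα16 and human TAAR1; timing: 17-24 h seeding, 75 min 37 °C dye, 30 min RT; read-out: % activation from peak over basal fluorescence ratio, DMSO-to-PEA scaled; measured by: kinetic Fluo-8 calcium fluorescence; benchmarks: low control DMSO, high control PEA (EC100); doses: 3 µM single concentration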
core dimer inh: blocks dimerization of HCV core protein; hit rate 0.33% among 300,000; TR-FRET GST/Flag-core106 dimerization, 1536-well; AID 1899; inhibition, % at 5 µM;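 active means inhibition above the mean of all tested compounds plus 3 SD, set per screening campaign, cut at about 45% in these data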
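Test system: GST/Flag-tagged HCV core106 proteins; Medium: KF-containing HEPES buffer, pH 7.45, DTT, CHAPS, BSA; Times: compound-protein-antibody incubation 4 h at 22.5 °C; Detection: TR-FRET 671 and 617 nm emission; Benchmarks: wells lacking GST-core106 and wells with excess unlabelled core106.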
TAAR1 antagonist: human TAAR1 antagonism; Q96RJ0; CHO RD-HGA16 TAAR1, Fluo-8 calcium fluorescence, antagonist; inhibition, % at 3 µM; hit rate 1.5% among 360,000;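 active means inhibition above a per-plate cutoff, the mean inhibition of test compounds on that plate plus 3 SD, cut at about 49% in these data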;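 further: 0% = DMSO plus EC80 beta-PEA response and 100% = DMSO alone without agonist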
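Test system: hTAAR1-expressing CHO RD-HGA16 cells, Gα16-coupled; Probe or stimulus: EC80 β-phenethylamine stimulus; Compound dosing: single nominal final test compound concentration of 3 µM; Timing: 140 s kinetic read after compound, 140 s after agonist; Signal: Fluo-8 calcium-sensitive fluorescence; Measure: % inhibition of agonist calcium response; Controls: DMSO and EC80 PEA controls.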
NS3 helicase cf: HCV NS3 helicase inhibition, confirmation assay. shares compounds with NS3 helicase inh. NS3 helicase DNA unwinding, Cy5 molecular beacon fluorescence. inhibition, % at 10.9 µM. hit rate 31% among 1,600. AID 1943;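 active means inhibition above the mean of all tested compounds plus 3 SD, cutoff set per campaign, cut at about 36% in these data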
DNA FID counter: counter-screen for HCV NS3 helicase inhibitors: DNA intercalator displacement | DNA fluorescent intercalator displacement, fluorescence | shares compounds with NS3 helicase inh | inhibition, % at 7.9 µM | hit rate 4% among 1,600; in the data active means inhibition above about 37%;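 further: 0% = vehicle and 100% = reference compound; higher means more displacement of ethidium bromide from the DNA hairpin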
An asterisk follows results filed as active. In the library only some 3.7% were active in any assay of this set; here they are far more common.

`NC(=O)c1cccc(-c2coc3c(C(=O)NCc4ccccc4)cccc23)c1` gave rCAG RNA binder 3.3, TAAR1 agonist 13.1 and TAAR1 antagonist 32.7.
`Cc1ccc(C(=O)Nc2ccc3c(c2)OCO3)cc1` gave NS3 helicase inh 37.8*, rCAG RNA binder 3.6, TAAR1 agonist 5.1, core dimer inh 16.8, TAAR1 antagonist 11.6, NS3 helicase cf -17.8 and DNA FID counter 1.4.
Screening CC[C@@H](OP(=O)(O)[C@@H](C)N)C(=O)O returned rCAG RNA binder 1.0.
Screening COc1cccc(O[C@H]2C=C[C@@H](c3ccccc3)O[C@@H]2CO)c1 returned rCAG RNA binder 5.0.
Screening CC(=O)N1CCN(C2=Nc3ccccc3Sc3ccccc32)CC1 returned rCAG RNA binder 0.0.
CSc1ccc(/C=N/Nc2cccc(C(=O)O)c2)cc1 was read as NS3 helicase inh 38.0*, NS3 helicase cf 76.3* and DNA FID counter -5.2.
`O=C(c1ccccc1)n1ccc2ccc(-c3ccc4ccn(C(=O)c5ccccc5)c4c3)cc21` gave rCAG RNA binder 9.0.
Screening Cc1cccc(Nc2ccc([N+](=O)[O-])cc2C(=O)O)c1 returned NS3 helicase inh 37.2*, rCAG RNA binder 19.1, TAAR1 agonist 1.8, core dimer inh 8.5, TAAR1 antagonist -23.7, NS3 helicase cf 65.5* and DNA FID counter -9.3.
Cn1nnnc1SCc1nc2scc(-c3ccc(Cl)cc3)c2c(=O)[nH]1 was read as NS3 helicase inh 42.3*, rCAG RNA binder 16.0, TAAR1 agonist 3.0, core dimer inh 27.8, TAAR1 antagonist -17.1, NS3 helicase cf -17.1 and DNA FID counter 1.0.
C[N+]1=C(N)N[C@@]2(C=C3CCCCC3n3c(=O)n(-c4ccccc4)c(=O)n32)C1 (stereo partly drawn) was read as rCAG RNA binder 2.0.
Cc1ccccc1NC(=O)c1sc2nc3c(c(-c4ccco4)c2c1N)CCCC3 was read as NS3 helicase inh 44.0*, rCAG RNA binder 7.2, TAAR1 agonist 20.7, core dimer inh 5.6, TAAR1 antagonist 11.9, NS3 helicase cf -12.2 and DNA FID counter -26.6.
Screening CC(C)c1ccc(C2CC(=O)N3CN(C)CSC3=C2C#N)cc1 (stereo not drawn) returned NS3 helicase inh 45.3*, core dimer inh -2.9, NS3 helicase cf 24.6 and DNA FID counter -5.4.
`O=C(COC(=O)c1ccccc1SCC(=O)N1CCCC1)Nc1ccccc1` gave NS3 helicase inh 38.0*, rCAG RNA binder -1.5, TAAR1 agonist 4.5, core dimer inh -22.2, TAAR1 antagonist 18.4, NS3 helicase cf -10.8 and DNA FID counter -17.2.
`CCOC(=O)C(=CNc1cc(Cl)c(-c2ccco2)c(Cl)c1)C(=O)OCC` gave NS3 helicase inh 46.5*, rCAG RNA binder 1.6, TAAR1 agonist -1.3, core dimer inh 4.4, TAAR1 antagonist -48.2, NS3 helicase cf -5.2 and DNA FID counter -20.4.
For COC(=O)[C@]12C=CCN1[C@H](c1ccc(C(F)(F)F)cc1)c1c(c3ccccc3n1S(=O)(=O)c1ccc(C)cc1)C2 the results were rCAG RNA binder 20.2.
For Cc1cc(NS(=O)(=O)c2ccc(NC(=O)c3ccc(Cl)cc3Cl)cc2)no1 the results were NS3 helicase inh 9.9, rCAG RNA binder 10.6, TAAR1 agonist -2.1, core dimer inh -10.8 and TAAR1 antagonist -12.0.
`COC(=O)[C@]12C[C@H](CC(=O)N3CCN(C(=O)C4CC4)CC3)C(=O)N(Cc3ccc(Cl)cc3Cl)C1=C[C@H](C(C)(C)C)O[C@@H]2C` gave rCAG RNA binder 7.7.
`Clc1cccc(C2Nc3cccc4cccc(c34)N2)c1` gave NS3 helicase inh 54.6*, rCAG RNA binder 10.5, TAAR1 agonist 0.0, core dimer inh 46.5*, TAAR1 antagonist -15.1, NS3 helicase cf -9.8 and DNA FID counter 12.9.
`Cc1cccc(Cn2cc(CN3CC(N(C)CCOC(=O)c4cc(C)cc(C)c4)CS3(=O)=O)nn2)c1` (stereo not drawn) gave rCAG RNA binder 1.8.
`O=C(CCn1nnc(-c2cccs2)n1)N1CCCC1` gave rCAG RNA binder -1.4.
`Cc1ccc(CSc2nnc(-c3cccs3)o2)cc1C` gave rCAG RNA binder 1.1.
Screening CCCCOCCCNC(=O)C[C@H]1C[C@@]2(C(=O)OC)C(=C[C@H](C(C)C)O[C@@H]2C2CC2)N(Cc2ccc(Cl)cc2Cl)C1=O returned rCAG RNA binder 6.5.
CC(CC(=O)O)CC(=O)Nc1cc(C(F)(F)F)cc(C(F)(F)F)c1 (stereo not drawn) was read as NS3 helicase inh 45.1*, rCAG RNA binder 2.6, TAAR1 agonist 0.6, core dimer inh -1.1, TAAR1 antagonist -23.3, NS3 helicase cf 5.1 and DNA FID counter 5.0.
CCOC(=O)[C@]12CCCC=C1N(Cc1ccc(Cl)cc1Cl)C(=O)[C@H](CC(=O)NCCc1ccccc1OC)C2 was read as rCAG RNA binder 9.9, TAAR1 agonist 40.2* and TAAR1 antagonist 19.2.
`CN(C)c1cccc(/C=C2\CC3(OC(=O)c4cccc(F)c4)CCCN2C3)c1` (stereo not drawn) gave rCAG RNA binder 3.0.
O=C(CCc1nc2ccccc2c(=O)[nH]1)Nc1ccc(F)c([N+](=O)[O-])c1 was read as NS3 helicase inh 51.6*, rCAG RNA binder 19.4, TAAR1 agonist -0.2, core dimer inh 5.1, TAAR1 antagonist -13.2, NS3 helicase cf -11.2 and DNA FID counter 12.6.
`COc1ccc(OC)c2sc(NC(=O)c3ccc(S(=O)(=O)N(C)C)cc3)nc12` gave NS3 helicase inh 40.8*, rCAG RNA binder 8.2, TAAR1 agonist 14.6, core dimer inh -6.3, TAAR1 antagonist 20.3, NS3 helicase cf 4.1 and DNA FID counter -23.9.
`Clc1ccc(C2Nc3cccc4cccc(c34)N2)cc1Cl` gave NS3 helicase inh 58.7*, rCAG RNA binder 8.9, TAAR1 agonist 0.4, core dimer inh 8.0, TAAR1 antagonist -2.3, NS3 helicase cf -21.9 and DNA FID counter 25.4.
`O=C1CCCC2=C1C(c1ccco1)Nc1ccc3ccccc3c12` (stereo not drawn) gave NS3 helicase inh 41.2*, rCAG RNA binder 33.9, TAAR1 agonist 15.2, core dimer inh 71.3*, TAAR1 antagonist 24.0, NS3 helicase cf 35.6 and DNA FID counter -6.4.
